Screening results (PubChem BioAssay)
A selection: hits, their analogues and other compounds. The true share with any hit is near 1.5%.
TPT1 inh = C. albicans TPT1 enzyme inhibition; inhibition, % at 5 µM; 0.81% of 300,000 active; AID 1962; recombinant caTPT1, FP RNA substrate dephosphorylation;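 active means inhibition above the mean of all tested compounds plus 3 SD, set per screening campaign, cut at about 24% in these data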;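 further: plate controls were DMSO alone for no effect and ferristatin control at 100 nM for full effect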
Rpn11 inh = blocks the human proteasome subunit Rpn11. O00487. human 26S proteasome, Ub4-pepOG fluorescence polarization; 20S core pre-blocked with epoxomicin. inhibition, % at 20 µM. 0.59% of 360,000 active. AID 588493;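 active means inhibition at 20 µM, scaled to each plate's controls, above about 33%, limit read from the data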
HNF4A DNA FP = change in binding of human HNF4 alpha to DNA. P41235. HNF4a-FITC DNA binding, fluorescence polarization, 1 h. activity change, % at 10 µM. 0.3% of 360,000 active. AID 1224865; in the data active means activity change above about 30%, passing the limit was not always enough
Target sequence (P41235 whole entry, looked up): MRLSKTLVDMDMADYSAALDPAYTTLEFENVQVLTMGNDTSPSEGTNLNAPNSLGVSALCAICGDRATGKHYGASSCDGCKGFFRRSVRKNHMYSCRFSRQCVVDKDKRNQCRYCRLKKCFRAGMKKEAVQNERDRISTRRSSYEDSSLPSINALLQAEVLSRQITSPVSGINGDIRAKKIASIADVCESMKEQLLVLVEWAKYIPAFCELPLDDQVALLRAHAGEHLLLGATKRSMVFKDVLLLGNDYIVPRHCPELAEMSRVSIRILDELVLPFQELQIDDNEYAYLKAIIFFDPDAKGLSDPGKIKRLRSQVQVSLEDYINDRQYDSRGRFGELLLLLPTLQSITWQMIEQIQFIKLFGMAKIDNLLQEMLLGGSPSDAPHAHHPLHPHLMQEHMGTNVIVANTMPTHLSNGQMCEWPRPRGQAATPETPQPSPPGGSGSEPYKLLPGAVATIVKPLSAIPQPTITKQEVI
CSN deneddyl inh = blocks human CSN-mediated cullin deneddylation | Purified CSN, SCF-Nedd8-OG deneddylation, fluorescence polarization | 0.38% of 360,000 active | inhibition, % at 12.5 µM | Q92905 | AID 651999;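 active means pattern-corrected inhibition above about 35%, with an unprinted fluorescence ratio check between 0.5 and 1.5, limit read from the data, passing the limit was not always enough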;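 further: 0% = enzyme with substrate and 100% = substrate without enzyme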
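Test system: purified human Csn5 enzyme expressed in HEK293T cells. Amount: 0.24 nM enzyme. Reagent: SCFSkp2-Nedd8OG substrate at 10 nM final. Schedule: 90 min incubation of compound, enzyme and substrate at room temperature. Detection: fluorescence polarization. Read-out: % inhibition of substrate cleavage by Csn5.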
TPT1 inh confirm = TPT1 (C. albicans) inhibition, confirmation; inhibition, % at 5 µM; recombinant caTPT1, fluorescence polarization, RNase T1 coupled; AID 2149; 74% of 2,400 active; shares compounds with TPT1 inh;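 active means inhibition above the primary screen limit, the mean inhibition of all tested compounds plus 3 SD, cut at about 25% in these data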
RNase T1 counter = RNase T1 inhibition in TPT1 counter-screen; shares compounds with TPT1 inh; RNase T1 cleavage, fluorescence polarization, 1536-well; inhibition, % at 5 µM; 83% of 2,400 active;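 active means inhibition above the solvent-only control well mean plus 3 SD, limit set per screening run, cut at about 23% in these data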;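 further: plate controls were DMSO wells with enzyme for no effect and wells without RNase T1 for full effect; inhibitors block cleavage so intact labeled substrate keeps polarization high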
Target sequence (P00651 whole entry, looked up): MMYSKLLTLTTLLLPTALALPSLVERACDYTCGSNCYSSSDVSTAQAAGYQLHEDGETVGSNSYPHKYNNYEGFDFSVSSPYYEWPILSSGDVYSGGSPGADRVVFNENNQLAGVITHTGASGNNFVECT
An asterisk follows results filed as active; x = no result shown.

SMILES | TPT1 inh | Rpn11 inh | HNF4A DNA FP | CSN deneddyl inh | TPT1 inh confirm | RNase T1 counter
Cc1ccc(S(=O)(=O)c2c(N)n(-c3ccccc3)c3nc4ccccc4nc23)cc1 | -2 | 5 | -2 | 8 | x | x
O=C(/C=C/c1cccs1)Nc1nccs1 | -1 | 9 | 2 | 2 | x | x
O=C(c1ccc([N+](=O)[O-])s1)N1CCCc2ccccc21 | -2 | 2 | -2 | 0 | x | x
CCCOc1ccc(C(=O)Nc2ccc3c(c2)OCCO3)cc1 | -3 | 1 | 2 | 1 | x | x
COc1cc(C)c2c(c1OC)C(=O)CC2 | x | 7 | -1 | 3 | x | x
COc1ccc(CN(C)C(=O)c2cccc(NC(=O)CC3SC(N4CCCCC4)=NC3=O)c2)c(OC)c1 (centres undefined) | x | 2 | 4 | -3 | x | x
COc1ccc2c(c1)CC/C(=C\Nc1ccc3c(c1)OCO3)C2=O | 65* | x | 45* | 15 | 74* | 87*
Cc1cc(Br)ccc1OCCN1CCCC1 | -3 | 4 | 0 | 8 | x | x
COc1cc(/C=C/C(=O)O)cc(OC)c1O | -3 | 0 | -2 | -4 | x | x
O=C1/C(=C/Nc2ccc3c(c2)OCO3)CCc2ccccc21 | 83* | 33 | 49* | 13 | 57* | 74*
CC(C)C(=O)NC(=S)/C=C1/N(C)c2ccccc2C1(C)C | 28* | x | 69* | 48* | 17 | 24*
O=C(CCCOc1ccc(Cl)cc1Cl)N/N=C/c1cccc([N+](=O)[O-])c1 | 1 | 12 | -6 | 15 | x | x
CCOc1cc(/C=C2/C(=O)ON=C2C)cc(Br)c1O | 40* | 25 | 3 | 9 | 111* | 122*
CC(=Nc1ccccc1)c1sc2ccccc2c1O | 31* | 17 | 9 | 5 | 51* | 67*
CN1CCc2c(sc(/N=C/c3cc(Cl)ccc3O)c2C#N)C1 | 27* | 26 | 20 | 23 | 28* | 38*
N#CC1=C(N)Oc2cc(N)ccc2C1c1ccc(F)cc1F (centres undefined) | 42* | x | 37 | 58 | 33* | 44*
CN(C)CCNC(=O)CCn1nc(-c2ccc(Cl)cc2)ccc1=O | -3 | 1 | 1 | -3 | x | x
C#CCOCCOCCOCCNc1nc(N2CCN(C(=O)CCCCCCCCCCNC(=O)[C@H](CCCCN)n3cc(CCCC(=O)O)nn3)CC2)nc(N2CCN(C(=O)CCCCCCCCCCNC(=O)[C@H](CCCCN)n3cc(CCCC(=O)O)nn3)CC2)n1 | 1 | -5 | 0 | 2 | x | x
O=C(O)c1ccc(-c2ccc(/C=c3/sc4nc5ccccc5n4c3=O)o2)cc1Cl | 49* | x | 57* | 107* | 120* | 122*
CCN1CCN(S(=O)(=O)c2ccc(Cl)c(C(=O)NCc3nc4ccccc4[nH]3)c2)CC1 | x | 4 | -1 | 5 | x | x
CC(=O)c1cccc(NC(=O)CNC(=O)c2sc3ccccc3c2Cl)c1 | 29* | 30 | 15 | 5 | 45* | 57*
O=C(NCCNC(=O)c1ccco1)c1cccc(F)c1 | 47* | 0 | 1 | -5 | 10 | 12
CCc1c(C)nc2cc(-c3cccc(Br)c3)[nH]n2c1=O | 2 | 16 | 6 | 11 | x | x
O=S(=O)(NCCc1ccc2c(c1)OCCO2)c1cccs1 | 26* | 17 | 24 | 11 | 20 | 27*
COc1ccc2nc(Nc3nc(C)c(CCC(C)C)c(=O)[nH]3)nc(C)c2c1 | 25* | 0 | 4 | 2 | 3 | 7
SMILES | TPT1 inh | Rpn11 inh | HNF4A DNA FP | CSN deneddyl inh | TPT1 inh confirm | RNase T1 counter
Cc1ccc(C(=O)NCCn2c(N)c(C#N)c3nc4ccccc4nc32)cc1 | 36* | 24 | 8 | 11 | 49* | 55*
CC(=O)Nc1cccc(Oc2nc(NCCN(C)C)nc3ccsc23)c1 | x | 0 | 7 | 4 | x | x
CCOC(=O)c1c(NC(=S)Nc2cccc(C)c2)sc2c1CC(C)(C)SC2 | 31* | x | 4 | -2 | 26* | 32*
O=c1[nH]c2cc3c(cc2cc1CN(Cc1cccs1)Cc1nnnn1Cc1ccco1)OCCO3 | 31* | -10 | -3 | 3 | 11 | 15
COC1OC2COC(c3ccccc3)OC2C2OC12 (centres undefined) | x | 1 | -1 | -4 | x | x
Cc1cc(O)c(C(=O)/C=C/c2ccc(Cl)cc2)c(=O)o1 | 36* | x | 7 | 19 | 10 | 13
Cc1cc([N+](=O)[O-])ccc1-c1ccc(/C=N/NC(=O)Cc2ccccc2)o1 | 24* | 25 | -25 | -10 | 24* | 37*
O=C1NC(=S)N/C1=C\c1ccc(N2CCOCC2)cc1 | 26* | 30 | 16 | 7 | 26* | 33*
Cc1ccccc1NC(=S)N1CCN(c2ccccc2Cl)CC1 | -4 | 8 | 1 | 0 | x | x
Cc1ccc(C)c(N2C(=N)S/C(=C\c3ccc(-c4ccccc4C(=O)O)o3)C2=O)c1 | 59* | 37 | 18 | 4 | 41* | 53*
NC1=NC(=O)/C(=C/c2cc(Br)c(O)c(Br)c2)S1 | 37* | 5 | 21 | 19 | 49* | 62*
CC(C)(C)OC(=O)N1CCC(NC(=O)c2ncn(Cc3ccccc3)c2C(=O)NC2CCN(C(=O)OC(C)(C)C)CC2)CC1 | x | -2 | -4 | -3 | x | x
CCCC(=O)N1CCCC1(C)C(=O)Nc1ccc2nc(C)ccc2c1 (centres undefined) | x | 2 | 2 | 3 | x | x
COc1ccc2nc(Nc3nc(CSc4nnnn4-c4ccccc4)cc(=O)[nH]3)nc(C)c2c1 | -2 | 8 | -2 | 1 | x | x
CCSc1nc2c(cnn2-c2ccccc2)c(=O)n1N | -1 | 5 | -2 | 0 | x | x
O=C(COc1cccc(NC(=O)c2cccc([N+](=O)[O-])c2)c1)c1ccc(F)cc1 | 53* | 2 | 1 | -2 | 0 | 3
CCOc1ccc(N2CC(O)=C(c3nc4ccccc4c(=O)[nH]3)C2=N)cc1 | -2 | 6 | 24 | 14 | x | x
COc1ccc(/C=C/C=C2\NC(=S)NC2=O)cc1 | 28* | 17 | 15 | -1 | 19 | 32*
C[C@]12C=CC(=O)C=C1CC[C@@H]1C2=CC[C@]2(C)[C@@H](C(=O)CN3CCN(c4cc(N5CCCC5)nc(N5CCCC5)n4)CC3)CC[C@@H]12 | 31* | 34 | 6 | 5 | 29* | 41*
NC(=O)CC(NC(=O)Cc1ccc(Br)cc1)c1ccc(NCCc2ccc(F)cc2)c([N+](=O)[O-])c1 (centres undefined) | 11 | 38 | 22 | 6 | x | x
CN1CC=C2C(C#N)=C(N)C(C#N)(C#N)[C@H](c3cccc(Cl)c3)C2C1 (some centres undefined) | -47 | -56 | -18 | -13 | x | x
CCC(C)Nc1nc(-c2c[nH]c3ccccc23)cs1 (centres undefined) | 25* | 34 | 17 | 3 | 23 | 33*
OC1c2cc(Cl)cc(Cl)c2N=C2CCCN21 (centres undefined) | x | 3 | 2 | -2 | x | x
O=c1cc(O)c2sc3nc(-c4cccnc4)cc(C(F)(F)F)c3c2[nH]1 | 32* | 32 | 12 | 11 | 28* | 40*
CCCCn1c(N)c(N(C)C(=O)c2cc3c(s2)CCCCC3)c(=O)[nH]c1=O | x | 4 | 3 | 1 | x | x
